Laboratory results taken from ChEMBL document CHEMBL4152188, “Design, synthesis and biological evaluation of C(4) substituted monobactams as antibacterial agents against multidrug-resistant Gram-negative bacteria” (Eur J Med Chem, 2018).
≈ marks a conversion by molar mass, not a printed value.

What was measured:
Format in all cases: functional
Escherichia coli [1] = assay: Antibacterial activity against extended-spectrum beta-lactamase producing Escherichia coli isolate 212648 after 18 hrs by CLSI broth microdilution method; settings: isolate 212648, 18 h
Escherichia coli [2] = assay: Antibacterial activity against extended-spectrum beta-lactamase producing Escherichia coli isolate 106342 after 18 hrs by CLSI broth microdilution method; settings: isolate 106342, 18 h
Escherichia coli [3] = assay: Antibacterial activity against extended-spectrum beta-lactamase producing Escherichia coli isolate 209285 after 18 hrs in presence of BPL by CLSI broth microdilution method; settings: isolate 209285, 18 h
Summary of the method: (§1)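 CLSI broth microdilution against clinical isolates (ESBL E. coli, KPC-2 MDR K. pneumoniae, IMP-4 MDR P. aeruginosa; five per species). Iron limitation: Mueller-Hinton broth supplemented with 16 mg/liter 2,2'-bipyridyl to complex iron and induce iron uptake systems. Read-out: MIC.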

Escherichia coli [4] = assay: Selectivity index, ratio of MIC for against extended-spectrum beta-lactamase producing Escherichia coli isolate 208687 to MIC for extended-spectrum beta-lactamase producing Escherichia coli isolate 208687 in presence of BPL
Escherichia coli [5] = assay: Selectivity index, ratio of MIC for against extended-spectrum beta-lactamase producing Escherichia coli isolate 212648 to MIC for extended-spectrum beta-lactamase producing Escherichia coli isolate 212648 in presence of BPL
Klebsiella pneumoniae [6] = assay: Antibacterial activity against KPC-2 producing Klebsiella pneumoniae isolate 209735 after 18 hrs by CLSI broth microdilution method; settings: isolate 209735, 18 h
Klebsiella pneumoniae [7] = assay: Antibacterial activity against KPC-2 producing Klebsiella pneumoniae isolate 212232 after 18 hrs in presence of BPL by CLSI broth microdilution method; settings: isolate 212232, 18 h; summary of the method: as §1
Pseudomonas aeruginosa [8] = assay: Antibacterial activity against IMP-4 producing Pseudomonas aeruginosa isolate 207272 after 18 hrs in presence of BPL by CLSI broth microdilution method; settings: isolate 207272, 18 h; summary of the method: as §1
Pseudomonas aeruginosa [9] = assay: Antibacterial activity against IMP-4 producing Pseudomonas aeruginosa isolate 209471 after 18 hrs in presence of BPL by CLSI broth microdilution method; settings: isolate 209471, 18 h; summary of the method: as §1
Escherichia coli [10] = assay: Antibacterial activity against extended-spectrum beta-lactamase producing Escherichia coli isolate 209285 after 18 hrs by CLSI broth microdilution method; settings: isolate 209285, 18 h
Klebsiella pneumoniae [11] = assay: Antibacterial activity against KPC-2 producing Klebsiella pneumoniae isolate 209735 after 18 hrs in presence of BPL by CLSI broth microdilution method; settings: isolate 209735, 18 h; summary of the method: as §1
Klebsiella pneumoniae [12] = assay: Antibacterial activity against KPC-2 producing Klebsiella pneumoniae isolate 212229 after 18 hrs in presence of BPL by CLSI broth microdilution method; settings: isolate 212229, 18 h; summary of the method: as §1
Klebsiella pneumoniae [13] = assay: Antibacterial activity against KPC-2 producing Klebsiella pneumoniae isolate 209632 after 18 hrs by CLSI broth microdilution method; settings: isolate 209632, 18 h
Pseudomonas aeruginosa [14] = assay: Antibacterial activity against IMP-4 producing Pseudomonas aeruginosa isolate 212886 after 18 hrs by CLSI broth microdilution method; settings: isolate 212886, 18 h
Pseudomonas aeruginosa [15] = assay: Antibacterial activity against IMP-4 producing Pseudomonas aeruginosa isolate 207272 after 18 hrs by CLSI broth microdilution method; settings: isolate 207272, 18 h
Klebsiella pneumoniae [16] = assay: Antibacterial activity against KPC-2 producing Klebsiella pneumoniae isolate 212423 after 18 hrs in presence of BPL by CLSI broth microdilution method; settings: isolate 212423, 18 h; summary of the method: as §1
Pseudomonas aeruginosa [17] = assay: Selectivity index, ratio of MIC for against IMP-4 producing Pseudomonas aeruginosa isolate 209321 to MIC for against IMP-4 producing Pseudomonas aeruginosa isolate 209321 in presence of BPL
Pseudomonas aeruginosa [18] = assay: Antibacterial activity against IMP-4 producing Pseudomonas aeruginosa isolate 212886 after 18 hrs in presence of BPL by CLSI broth microdilution method; settings: isolate 212886, 18 h; summary of the method: as §1
Pseudomonas aeruginosa [19] = assay: Antibacterial activity against IMP-4 producing Pseudomonas aeruginosa isolate 209471 after 18 hrs by CLSI broth microdilution method; settings: isolate 209471, 18 h
Escherichia coli [20] = assay: Antibacterial activity against extended-spectrum beta-lactamase producing Escherichia coli isolate 212648 after 18 hrs in presence of BPL by CLSI broth microdilution method; settings: isolate 212648, 18 h; summary of the method: as §1
Pseudomonas aeruginosa [21] = assay: Antibacterial activity against IMP-4 producing Pseudomonas aeruginosa isolate 209321 after 18 hrs in presence of BPL by CLSI broth microdilution method; settings: isolate 209321, 18 h; summary of the method: as §1
Escherichia coli [22] = assay: Antibacterial activity against extended-spectrum beta-lactamase producing Escherichia coli isolate 208687 after 18 hrs by CLSI broth microdilution method; settings: isolate 208687, 18 h
Pseudomonas aeruginosa [23] = assay: Antibacterial activity against IMP-4 producing Pseudomonas aeruginosa isolate 209321 after 18 hrs by CLSI broth microdilution method; settings: isolate 209321, 18 h
Pseudomonas aeruginosa [24] = assay: Antibacterial activity against IMP-4 producing Pseudomonas aeruginosa isolate 208247 after 18 hrs by CLSI broth microdilution method; settings: isolate 208247, 18 h
Pseudomonas aeruginosa [25] = assay: Antibacterial activity against IMP-4 producing Pseudomonas aeruginosa isolate 208247 after 18 hrs in presence of BPL by CLSI broth microdilution method; settings: isolate 208247, 18 h; summary of the method: as §1
Escherichia coli [26] = assay: Antibacterial activity against extended-spectrum beta-lactamase producing Escherichia coli isolate 208687 after 18 hrs in presence of BPL by CLSI broth microdilution method; settings: isolate 208687, 18 h; summary of the method: as §1
Escherichia coli [27] = assay: Selectivity index, ratio of MIC for against extended-spectrum beta-lactamase producing Escherichia coli isolate 209285 to MIC for extended-spectrum beta-lactamase producing Escherichia coli isolate 209285 in presence of BPL
Escherichia coli [28] = assay: Antibacterial activity against Escherichia coli isolate 210737 after 18 hrs by CLSI broth microdilution method; settings: isolate 210737, 18 h
Escherichia coli [29] = assay: Antibacterial activity against extended-spectrum beta-lactamase producing Escherichia coli isolate 106342 after 18 hrs in presence of BPL by CLSI broth microdilution method; settings: isolate 106342, 18 h; summary of the method: as §1
Klebsiella pneumoniae [30] = assay: Antibacterial activity against KPC-2 producing Klebsiella pneumoniae isolate 212232 after 18 hrs by CLSI broth microdilution method; settings: isolate 212232, 18 h
Escherichia coli [31] = assay: Selectivity index, ratio of MIC for against extended-spectrum beta-lactamase producing Escherichia coli isolate 106342 to MIC for extended-spectrum beta-lactamase producing Escherichia coli isolate 106342 in presence of BPL
Escherichia coli [32] = assay: Antibacterial activity against Escherichia coli isolate 210737 after 18 hrs in presence of BPL by CLSI broth microdilution method; settings: isolate 210737, 18 h; summary of the method: as §1
Klebsiella pneumoniae [33] = assay: Antibacterial activity against KPC-2 producing Klebsiella pneumoniae isolate 212423 after 18 hrs by CLSI broth microdilution method; settings: isolate 212423, 18 h
Klebsiella pneumoniae [34] = assay: Antibacterial activity against KPC-2 producing Klebsiella pneumoniae isolate 209632 after 18 hrs in presence of BPL by CLSI broth microdilution method; settings: isolate 209632, 18 h; summary of the method: as §1
Escherichia coli [35] = assay: Selectivity index, ratio of MIC for against Escherichia coli isolate 210737 to MIC for Escherichia coli isolate 210737 in presence of BPL
Klebsiella pneumoniae [36] = assay: Antibacterial activity against KPC-2 producing Klebsiella pneumoniae isolate 212229 after 18 hrs by CLSI broth microdilution method; settings: isolate 212229, 18 h

C=CC1[C@H](NC(=O)/C(=N\OC(c2cc(=O)c(O)cn2O)C(C)C)c2csc(N)n2)C(=O)N1S(=O)(=O)O (stereo partly specified)
MIC (Escherichia coli [1]): > 64 µg/mL | MIC (Escherichia coli [2]): 64 µg/mL (≈ 118 µM) | MIC (Escherichia coli [3]): > 64 µg/mL | Selectivity Index (Escherichia coli [4]): 32 | Selectivity Index (Escherichia coli [5]): 1 - 32 | MIC (Klebsiella pneumoniae [6]): > 64 µg/mL | MIC (Klebsiella pneumoniae [7]): > 64 µg/mL | MIC (Pseudomonas aeruginosa [8]): > 64 µg/mL | MIC (Pseudomonas aeruginosa [9]): > 64 µg/mL | MIC (Escherichia coli [10]): > 64 µg/mL | MIC (Klebsiella pneumoniae [11]): > 64 µg/mL | MIC (Klebsiella pneumoniae [12]): > 64 µg/mL | MIC (Klebsiella pneumoniae [13]): > 64 µg/mL | MIC (Pseudomonas aeruginosa [14]): > 64 µg/mL | MIC (Pseudomonas aeruginosa [15]): > 64 µg/mL | MIC (Klebsiella pneumoniae [16]): > 64 µg/mL | Selectivity Index (Pseudomonas aeruginosa [17]): 1 | MIC (Pseudomonas aeruginosa [18]): > 64 µg/mL | MIC (Pseudomonas aeruginosa [19]): > 64 µg/mL | MIC (Escherichia coli [20]): > 64 µg/mL | MIC (Pseudomonas aeruginosa [21]): 64 µg/mL | MIC (Escherichia coli [22]): 64 µg/mL (≈ 118 µM) | MIC (Pseudomonas aeruginosa [23]): 64 µg/mL (≈ 118 µM) | MIC (Pseudomonas aeruginosa [24]): > 64 µg/mL | MIC (Pseudomonas aeruginosa [25]): > 64 µg/mL | MIC (Escherichia coli [26]): 2 µg/mL | Selectivity Index (Escherichia coli [27]): 1 - 32 | MIC (Escherichia coli [28]): > 64 µg/mL | MIC (Escherichia coli [29]): 64 µg/mL | MIC (Klebsiella pneumoniae [30]): > 64 µg/mL | Selectivity Index (Escherichia coli [31]): 1 | MIC (Escherichia coli [32]): > 64 µg/mL | MIC (Klebsiella pneumoniae [33]): > 64 µg/mL | MIC (Klebsiella pneumoniae [34]): > 64 µg/mL | Selectivity Index (Escherichia coli [35]): 1 - 32 | MIC (Klebsiella pneumoniae [36]): > 64 µg/mL
